This excerpt belongs to a sample that is enriched for hits.
Lung fibro prol: blocks proliferation of human lung fibroblasts; LL 47 human lung fibroblast viability, ATP luminescence; stronger effect = lower value; viability, % at 10 µM; 85,000 compounds, 1.1% hits; AID 719;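 active = viability at or below 50% in the single dose screen; inactive = viability above 50%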;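 note: compound exposure lasted 72 h before the ATP readout; 100% = median luminescence of untreated cell-only wells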
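Material: human lung fibroblast line LL 47, low passage; Evaluation: viability percentage against median untreated-cell control; Buffer or medium: 15% FBS in IMEM; Incubation: 72 h compound exposure at 37 °C after overnight plating; Dosing: 0.1% DMSO in all compound wells; Measured by: CellTiter-Glo luminescence.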
H69AR growth 86K: blocks growth of human H69AR lung tumor cells. H69AR lung tumor viability, ATP luminescence, 72 h; stronger effect = lower value. viability, % at 10 µM. AID 598. 85,000 compounds, 6% hits;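 active = viability at or below 40%; inactive = viability above 40%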;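 note: multidrug resistant small cell line overexpressing MRP-1 efflux transporter; 100% = mean luminescence of untreated control wells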
bCat KO growth: beta-catenin-lacking colon tumor cell growth suppression | viability, % at 10 µM | 140,000 compounds, 1.5% hits | HCT116 beta-catenin knockout viability, CellTiter-Glo, 60 h; stronger effect = lower value;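 active = viability at or under a set limit, the compound median less 4 SD, cut at about 6% in these data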;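 note: 0% = Hyamine 1622 control at 20 µM and 100% = untreated cell control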
PTEN del growth: growth suppressors of cells with PTEN tumor suppressor deletion; HCT116 PTEN-null viability, CellTiter-Glo, 60 h; stronger effect = lower value; viability, % at 10 µM; 140,000 compounds, 1.2% hits;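 active = viability at or below a set limit, 4 SD under the median of all tested compounds, cut at about 3.7% in these data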;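 note: PTEN knockout HCT116 line with beta catenin targeted HCT116 as companion control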
Pyk2 oligo antag: antagonists of human Pyk2 oligomerization. z-score (the deposit names both 25 µM and 10 µM). 99,000 compounds, 0.83% hits. AID 1347419. Q14289. Q293 cells, Pyk2 FERM NanoBiT luminescence; stronger effect = lower value;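 active = Z-score of -3 or lower, scaled per plate to the spread of control and sample wells; inactive = z-score above -3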;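 note: negative z-score means lost luminescence so less FERM oligomerization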
HUVEC inhibit: human endothelial cell proliferation inhibition | HUVEC proliferation, CellTiter-Glo luminescence, 72 h; stronger effect = lower value | viability, % at 10 µM (by protocol) | 86,000 compounds, 1.1% hits | AID 648;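 active = viability at or below 30%; inactive = viability above 30%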;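 note: 100% = median luminescence of DMSO-only cell control wells on each plate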
* marks the source's active call; other numbers are inactive results; . = not tested or not shown.

SMILES	Lung fibro prol	H69AR growth 86K	bCat KO growth	PTEN del growth	Pyk2 oligo antag	HUVEC inhibit
Cn1c(=O)c2c(nc(SCC(=O)NCc3ccc4c(c3)OCO4)n2Cc2ccc(Cl)cc2)n(C)c1=O	100	66	85	81	0.19	90
Cc1ccc(NC(=O)Cn2c(/C=C/c3ccccc3)nc3ccccc32)cc1C	.	.	85	68	-3.8*	.
CCOC(=O)C1=C(O)/C(=C/c2ccc(C)o2)SC1=NC(=O)c1ccccc1C	58	17*	.	.	.	64
COC(=O)c1sccc1NC(=O)c1cc(-c2ccc(C)cc2)nc2ccccc12	.	.	60	69	0.08	.
CCN(CC)S(=O)(=O)c1ccc(Cc2ncc(C(F)(F)F)cc2Cl)s1	94	79	69	72	0.73	108
Cn1nc(-c2ccc(Cl)cc2)c2cc(C(=O)NCCCN3CCCC3)sc21	14*	0.9*	1.5*	1.7*	.	1.7*
CCOC(=O)N1CCc2c(sc3c2C(=O)NC(c2ccc(-c4ccc(Cl)cc4)o2)N3)C1 (configuration not stated)	53	30*	.	.	.	89
O=S(=O)(c1ccc2nc(COc3ccccc3)[nH]c2c1)N1CCOCC1	108	79	93	101	0.94	101
CCOC(=O)c1sc(NC(=O)c2c(C)noc2C)c(C(=O)OCC)c1C	91	38*	.	.	.	81
Cc1ccc(N(CCC(=O)Nc2nnc(C3CC3)s2)S(=O)(=O)c2ccccc2)cc1	.	.	105	97	.	.
CC(=O)Nc1cccc(C(=O)/C=C/c2cccs2)c1	.	.	1.5*	1.6*	.	.
Cc1cccc(-c2c3c(=O)n(C)c(=O)n(C)c3cn2C2CCCCC2)c1	79	23*	63	61	-1.9	103
C=CCN1C(c2ccc(OCC)cc2)=CS/C1=C(\C#N)c1nnc2n1CCCCC2	100	34*	60	66	-1.5	68
Cc1ccc(N=CC2=C(O)CC(c3ccco3)CC2=O)cc1 (configuration not stated)	104	98	106	97	0.03	95
Cc1csc(Sc2ccc([N+](=O)[O-])cc2C(=O)OCC(=O)NC2CCCC(C)C2C)n1 (configuration not stated)	101	8.4*	97	96	0.02	97
COc1ccc(CN2C(=O)c3ccccc3C2=O)cc1C(=O)OCC(=O)NC1CCCCC1	.	.	103	105	.	.
Cc1cc2nc(NC3=NCN(CCN4CCOCC4)CN3)nc(C)c2cc1C	85	108	.	.	.	97
N#Cc1c(NC(=O)CSc2nnc(-c3ccccc3O)n2-c2ccccc2)sc2c1CCCC2	99	49	59	56	-0.46	87
Cc1ccc(C(CC(=O)c2ccco2)SCCO)cc1 (configuration not stated)	.	.	5.5*	5	0.61	.
CCOC(=O)CNC(=O)c1ccccc1	99	98	93	97	0.67	106
O=C(CSc1nnc(COc2ccccc2)n1Cc1ccco1)c1ccc(F)cc1	83	39*	88	84	0.21	91
CC(C)(C)n1nnnc1C(c1cccs1)N(Cc1ccccc1)Cc1cccnc1 (configuration not stated)	86	53	63	61	-4.2*	87
O=C(Nc1ccc(F)cc1)Nc1ccc(N2CCCC2)c(S(=O)(=O)Nc2ccccc2Cl)c1	.	.	2.8*	1.9*	.	.
CCCn1c(NC(=O)c2ccco2)nc2ccccc21	.	.	67	68	0.1	.
COc1cccc(N/C(N)=N/c2nc(C(F)(F)F)cc(=O)[nH]2)c1	.	.	89	101	0.18	.
O=C(Cc1c2ccccc2nc2ccccc12)c1ccccc1	.	.	82	73	.	.
CC(=O)Oc1ccc(N2C(=O)C3C(C2=O)C2(C)C=CC3(C)O2)cc1 (configuration not stated)	27*	2.3*	.	.	.	95
CC1Cc2ccccc2N1C(=O)c1cc2sccc2n1Cc1ccc(F)cc1 (configuration not stated)	85	90	65	65	-1.5	91

Source: PubChem BioAssay
